ChEMBL document CHEMBL1275561, “In vitro activities of doripenem, a new broad-spectrum carbapenem, against recently collected clinical anaerobic isolates, with emphasis on the Bacteroides fragilis group” (2008)

Experiments:
Assay type in all cases: functional
[1] = system: Bacteroides thetaiotaomicron; experiment: Antimicrobial activity against Bacteroides thetaiotaomicron assessed as resistant isolates by agar dilution method
Method in brief: (§1)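 CLSI agar dilution on enriched brucella agar (5% lysed defibrinated sheep blood, 1 μg/ml vitamin K1), plates made on test day. Log-phase inocula adjusted to 0.5 McFarland; about 10^5 CFU/spot by Steers replicator. Incubated anaerobically at 37°C for 48 h. MIC was the lowest concentration giving a marked change in growth versus the drug-free control plate. Resistance rates used CLSI anaerobe breakpoints. Controls were B. fragilis ATCC 25285 and B. thetaiotaomicron ATCC 29741.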

Phocaeicola vulgatus [2] = experiment: Antimicrobial activity against Bacteroides vulgatus assessed as resistant isolates by agar dilution method; method in brief: as §1
Parvimonas micra = experiment: Antimicrobial activity against Micromonas micros by agar dilution method
Method in brief: (§2)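 Gram-positive anaerobes were tested by CLSI agar dilution on brucella agar enriched with 5% lysed defibrinated sheep blood and 1 μg/ml vitamin K1. Inoculum was log-phase growth at 0.5 McFarland, about 10^5 CFU/spot by replicator. Incubation was anaerobic, 37°C, 48 h. MIC was the lowest concentration with a marked growth change versus the drug-free plate. Eubacterium lentum ATCC 43055 was the control, and tests were repeated if it fell outside the CLSI range.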

Anaerococcus prevotii = experiment: Antimicrobial activity against Anaerococcus prevotii by agar dilution method; method in brief: as §2
Bacteroides nordii [3] = experiment: Antimicrobial activity against Bacteroides nordii assessed as resistant isolates by agar dilution method; method in brief: as §1
Propionibacterium [4] = experiment: Antimicrobial activity against Propionibacterium sp. assessed as resistant isolates by agar dilution method
Method in brief: (§3)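 Agar dilution following CLSI on brucella agar with 5% lysed defibrinated sheep blood and 1 μg/ml vitamin K1, plates made on test day. Log-phase cells at 0.5 McFarland, about 10^5 CFU/spot by Steers replicator, 48 h anaerobic at 37°C. MIC read as the lowest concentration causing a marked growth change versus control. Resistance counted by CLSI anaerobe breakpoints. Eubacterium lentum ATCC 43055 served as control.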

Clostridium subterminale = experiment: Antimicrobial activity against Clostridium subterminale by agar dilution method
Bacteroides uniformis [5] = experiment: Antimicrobial activity against Bacteroides uniformis by agar dilution method
Method in brief: (§4)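 CLSI agar dilution on enriched brucella agar (5% lysed defibrinated sheep blood, 1 μg/ml vitamin K1), with drug plates made on the test day. Log-phase cells were adjusted to 0.5 McFarland, and about 10^5 CFU/spot was delivered by Steers replicator. Plates were incubated anaerobically at 37°C for 48 h. MIC was the lowest concentration giving a marked growth change versus the control plate. Controls were B. fragilis ATCC 25285 and B. thetaiotaomicron ATCC 29741.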

[6] = system: Peptoniphilus asaccharolyticus; experiment: Antimicrobial activity against Peptoniphilus asaccharolyticus assessed as resistant isolates by agar dilution method; details: pooled result: one value given for 4 cell lines, strains, targets or settings; method in brief: as §3
[7] = system: Bacteroides thetaiotaomicron; experiment: Antimicrobial activity against Bacteroides thetaiotaomicron by agar dilution method; method in brief: as §4
Bacteroides uniformis [8] = experiment: Antimicrobial activity against Bacteroides uniformis assessed as resistant isolates by agar dilution method; method in brief: as §1
Propionibacterium [9] = experiment: Antimicrobial activity against Propionibacterium sp. by agar dilution method
Method in brief: (§5)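 Log-phase isolates were adjusted to 0.5 McFarland, and about 10^5 CFU/spot was delivered by Steers replicator. Plates were incubated anaerobically at 37°C for 48 h. MIC was the lowest concentration giving a marked growth change versus the control plate. Eubacterium lentum ATCC 43055 was the QC strain, with repeats when out of range.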

[Clostridium] innocuum [10] = Antimicrobial activity against Clostridium innocuum by agar dilution method
Finegoldia magna [11] = experiment: Antimicrobial activity against Finegoldia magna by agar dilution method; method in brief: as §2
Clostridioides difficile = experiment: Antimicrobial activity against Clostridium difficile by agar dilution method
Bacteroides nordii [12] = experiment: Antimicrobial activity against Bacteroides nordii by agar dilution method; method in brief: as §4
Bacteroides eggerthii [13] = experiment: Antimicrobial activity against Bacteroides eggerthii assessed as resistant isolates by agar dilution method; method in brief: as §1
Peptostreptococcus sp. = experiment: Antimicrobial activity against Peptostreptococcus sp. by agar dilution method; method in brief: as §5
Bacteroides caccae [14] = experiment: Antimicrobial activity against Bacteroides caccae by agar dilution method; method in brief: as §4
[15] = system: Parabacteroides distasonis; experiment: Antimicrobial activity against Bacteroides distasonis by agar dilution method; method in brief: as §4
Phocaeicola vulgatus [16] = experiment: Antimicrobial activity against Bacteroides vulgatus by agar dilution method; method in brief: as §4
Parabacteroides merdae [17] = experiment: Antimicrobial activity against Bacteroides merdae assessed as resistant isolates by agar dilution method; method in brief: as §1
Cutibacterium acnes [18] = experiment: Antimicrobial activity against Propionibacterium acnes assessed as resistant isolates by agar dilution method; method in brief: as §3
Cutibacterium acnes [19] = experiment: Antimicrobial activity against Propionibacterium acnes by agar dilution method; method in brief: as §5
[20] = system: Peptoniphilus asaccharolyticus; experiment: Antimicrobial activity against Peptoniphilus asaccharolyticus by agar dilution method; method in brief: as §2
Bacteroides fragilis [21] = experiment: Antimicrobial activity against Bacteroides fragilis by agar dilution method; method in brief: as §4
[22] = system: Parabacteroides distasonis; experiment: Antimicrobial activity against Bacteroides distasonis assessed as resistant isolates by agar dilution method; method in brief: as §1
Finegoldia magna [23] = experiment: Antimicrobial activity against Finegoldia magna assessed as resistant isolates by agar dilution method; method in brief: as §3
Bacteroides ovatus [24] = experiment: Antimicrobial activity against Bacteroides ovatus by agar dilution method; method in brief: as §4
Parabacteroides merdae [25] = experiment: Antimicrobial activity against Bacteroides merdae by agar dilution method; method in brief: as §4
Bacteroides ovatus [26] = experiment: Antimicrobial activity against Bacteroides ovatus assessed as resistant isolates by agar dilution method; method in brief: as §1
Bacteroides eggerthii [27] = experiment: Antimicrobial activity against Bacteroides eggerthii by agar dilution method; method in brief: as §4
[Clostridium] innocuum [28] = Antimicrobial activity against Clostridium innocuum assessed as resistant isolates by agar dilution method; details: pooled result: one value given for 4 cell lines, strains, targets or settings
Clostridium perfringens = experiment: Antimicrobial activity against Clostridium perfringens by agar dilution method
Clostridium tertium = experiment: Antimicrobial activity against Clostridium tertium by agar dilution method
Bacteroides caccae [29] = experiment: Antimicrobial activity against Bacteroides caccae assessed as resistant isolates by agar dilution method; method in brief: as §1
[30] = system: Clostridium paraputrificum; experiment: Antimicrobial activity against Clostridium paraputrificum by agar dilution method
Bacteroides fragilis [31] = experiment: Antimicrobial activity against Bacteroides fragilis assessed as resistant isolates by agar dilution method; method in brief: as §1

C[C@@H](O)[C@H]1C(=O)N2C(C(=O)O)=C(SCCNC=N)C[C@H]12 [IMIPENEM ANHYDROUS]
0.125 mg/L: MIC50 (Parvimonas micra) | MIC50 (Anaerococcus prevotii) | MIC50 (Peptostreptococcus sp.) | MIC50 [20]
0%: Activity [1] | Activity (Phocaeicola vulgatus [2]) | Activity (Bacteroides nordii [3]) | Activity (Propionibacterium [4]) | Activity [6] | Activity (Bacteroides uniformis [8]) | Activity (Bacteroides eggerthii [13]) | Activity (Parabacteroides merdae [17]) | Activity (Cutibacterium acnes [18]) | Activity [22] | Activity (Finegoldia magna [23]) | Activity (Bacteroides ovatus [26]) | Activity (Bacteroides caccae [29])
1 mg/L: MIC50 (Bacteroides uniformis [5]) | MIC90 (Bacteroides uniformis [5]) | MIC50 [7] | MIC90 (Bacteroides nordii [12]) | MIC50 (Phocaeicola vulgatus [16]) | MIC90 (Bacteroides fragilis [21]) | MIC90 (Parabacteroides merdae [25]) | MIC90 (Bacteroides eggerthii [27])
2 mg/L: MIC50 (Clostridium subterminale) | MIC90 (Clostridium subterminale) | MIC90 [7] | MIC50 ([Clostridium] innocuum [10]) | MIC90 ([Clostridium] innocuum [10]) | MIC (Clostridioides difficile) | MIC90 (Bacteroides caccae [14]) | MIC90 [15] | MIC90 (Phocaeicola vulgatus [16]) | MIC90 (Bacteroides ovatus [24]) | MIC50 (Clostridium tertium) | MIC90 (Clostridium tertium) | MIC50 [30] | MIC90 [30]
16.7%: Activity ([Clostridium] innocuum [28])
1%: Activity (Bacteroides fragilis [31])
0.06 mg/L: MIC (Propionibacterium [9]) | MIC50 (Propionibacterium [9]) | MIC (Cutibacterium acnes [19]) | MIC50 (Cutibacterium acnes [19]) | MIC90 (Cutibacterium acnes [19])
0.25 mg/L: MIC90 (Propionibacterium [9]) | MIC50 (Finegoldia magna [11]) | MIC90 (Finegoldia magna [11]) | MIC50 [15]
0.5 mg/L: MIC90 (Parvimonas micra) | MIC90 (Anaerococcus prevotii) | MIC50 (Bacteroides nordii [12]) | MIC90 (Peptostreptococcus sp.) | MIC50 (Bacteroides caccae [14]) | MIC90 [20] | MIC50 (Bacteroides fragilis [21]) | MIC50 (Bacteroides ovatus [24]) | MIC50 (Parabacteroides merdae [25]) | MIC50 (Bacteroides eggerthii [27]) | MIC50 (Clostridium perfringens) | MIC90 (Clostridium perfringens)

CO[C@@]1(NC(=O)Cc2cccs2)C(=O)N2C(C(=O)O)=C(COC(N)=O)CS[C@@H]21 [CEFOXITIN]
64 mg/L: MIC50 (Clostridium subterminale) | MIC90 (Bacteroides uniformis [5]) | MIC90 [7] | MIC50 ([Clostridium] innocuum [10]) | MIC90 (Bacteroides ovatus [24]) | MIC50 (Clostridium tertium) | MIC50 [30]
4 mg/L: MIC90 (Parvimonas micra) | MIC90 (Anaerococcus prevotii) | MIC90 (Peptostreptococcus sp.) | MIC90 [20] | MIC90 (Clostridium perfringens)
3%: Activity (Bacteroides fragilis [31])
6.7%: Activity [22]
128 mg/L: MIC90 ([Clostridium] innocuum [10])
32 mg/L: MIC50 [7] | MIC90 (Bacteroides nordii [12]) | MIC90 (Bacteroides caccae [14]) | MIC90 [15] | MIC90 (Phocaeicola vulgatus [16]) | MIC90 (Bacteroides fragilis [21]) | MIC90 (Parabacteroides merdae [25]) | MIC90 (Bacteroides eggerthii [27])
55.6%: Activity ([Clostridium] innocuum [28])
1 mg/L: MIC (Parvimonas micra) | MIC50 (Parvimonas micra) | MIC (Anaerococcus prevotii) | MIC50 (Anaerococcus prevotii) | MIC (Propionibacterium [9]) | MIC50 (Propionibacterium [9]) | MIC90 (Propionibacterium [9]) | MIC (Finegoldia magna [11]) | MIC50 (Finegoldia magna [11]) | MIC90 (Finegoldia magna [11]) | MIC (Peptostreptococcus sp.) | MIC50 (Peptostreptococcus sp.) | MIC (Cutibacterium acnes [19]) | MIC50 (Cutibacterium acnes [19]) | MIC90 (Cutibacterium acnes [19]) | MIC [20] | MIC50 [20] | MIC (Clostridium perfringens) | MIC50 (Clostridium perfringens)
6.3%: Activity (Bacteroides caccae [29])
> 8 mg/L: MIC (Clostridioides difficile)
8 mg/L: MIC50 (Phocaeicola vulgatus [16])
9.5%: Activity (Bacteroides uniformis [8])
16 mg/L: MIC50 (Bacteroides uniformis [5]) | MIC50 (Bacteroides nordii [12]) | MIC50 (Bacteroides caccae [14]) | MIC50 [15] | MIC50 (Bacteroides fragilis [21]) | MIC50 (Bacteroides ovatus [24]) | MIC50 (Parabacteroides merdae [25]) | MIC50 (Bacteroides eggerthii [27])
3.2%: Activity (Phocaeicola vulgatus [2])
14.3%: Activity (Bacteroides ovatus [26])
10.3%: Activity [1]
> 128 mg/L: MIC90 (Clostridium subterminale) | MIC90 (Clostridium tertium) | MIC90 [30]
0%: Activity (Bacteroides nordii [3]) | Activity (Propionibacterium [4]) | Activity [6] | Activity (Bacteroides eggerthii [13]) | Activity (Parabacteroides merdae [17]) | Activity (Cutibacterium acnes [18]) | Activity (Finegoldia magna [23])
